According to ChEMBL document CHEMBL3351840, “Lithocarpic Acids A-N, 3,4-seco-Cycloartane Derivatives from the Cupules of Lithocarpus polystachyus” (J Nat Prod, 2014):
Values after ≈ are worked out from the molar mass of the structure shown.

What was measured:
[1] = target: T1, 11-beta-hydroxysteroid dehydrogenase 1 (Homo sapiens, UniProt P28845); assay: Inhibition of human 11beta-HSD1 expressed in HEK293 cells assessed as [3H]cortisol at 10 uM by scintillation proximity assay; assay type: cell-based
In short: (§1)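 Single-concentration screen at 10 μM by scintillation proximity assay, read as % inhibition. Microsomes were incubated with NADPH and [3H]-cortisone. The [3H]-cortisol formed was captured by a monoclonal antibody on protein A-coated SPA beads. Glycyrrhetinic acid served as positive control.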
Target sequence in this assay (P28845 whole entry, looked up): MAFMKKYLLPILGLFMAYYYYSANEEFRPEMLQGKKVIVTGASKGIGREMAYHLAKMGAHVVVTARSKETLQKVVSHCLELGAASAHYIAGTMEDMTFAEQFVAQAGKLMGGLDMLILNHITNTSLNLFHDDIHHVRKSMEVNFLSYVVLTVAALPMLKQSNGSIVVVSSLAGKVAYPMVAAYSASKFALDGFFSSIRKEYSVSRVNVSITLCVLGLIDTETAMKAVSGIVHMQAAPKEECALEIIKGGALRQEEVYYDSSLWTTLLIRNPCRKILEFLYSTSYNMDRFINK

[2] = target: T1, 11-beta-hydroxysteroid dehydrogenase 1; assay: Inhibition of human 11beta-HSD1 expressed in HEK293 cells assessed as [3H]cortisol by scintillation proximity assay; assay type: cell-based
In short: (§2)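 IC50 by scintillation proximity assay. Enzyme source was microsomes from HEK293 cells stably transfected with human or murine 11β-HSD1. Microsomes were incubated with NADPH and [3H]-cortisone. Product [3H]-cortisol was captured by a monoclonal antibody coupled to protein A-coated SPA beads. Glycyrrhetinic acid served as positive control.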
Target sequence in this assay (P28845 whole entry): as the sequence (P28845 whole entry, looked up) above

[3] = target: 11-beta-hydroxysteroid dehydrogenase 1 (Mus musculus) (UniProt P50172); assay: Inhibition of mouse 11beta-HSD1 expressed in HEK293 cells assessed as [3H]cortisol at 10 uM by scintillation proximity assay; assay type: cell-based; in short: as §1
Bacillus subtilis = assay: Antibacterial activity against Bacillus subtilis ATCC 6633 after 18 hrs by microdilution method; assay type: functional; conditions: ATCC 6633, 18 h
Staphylococcus aureus = assay: Antibacterial activity against Staphylococcus aureus ATCC 25923 after 18 hrs by microdilution method; assay type: functional; conditions: ATCC 25923, 18 h
[4] = system: Staphylococcus epidermidis; assay: Antibacterial activity against Staphylococcus epidermidis ATCC 12228 after 18 hrs by microdilution method; assay type: functional; conditions: ATCC 12228, 18 h
Micrococcus luteus = assay: Antibacterial activity against Micrococcus luteus ATCC 9341 after 18 hrs by microdilution method; assay type: functional; conditions: ATCC 9341, 18 h
[5] = target: 11-beta-hydroxysteroid dehydrogenase 1 (Mus musculus, UniProt P50172); assay: Inhibition of mouse 11beta-HSD1 expressed in HEK293 cells assessed as [3H]cortisol by scintillation proximity assay; assay type: cell-based; in short: as §2
Sequence of 11-beta-hydroxysteroid dehydrogenase 1 (Mus musculus, UniProt P50172) (P50172 whole entry): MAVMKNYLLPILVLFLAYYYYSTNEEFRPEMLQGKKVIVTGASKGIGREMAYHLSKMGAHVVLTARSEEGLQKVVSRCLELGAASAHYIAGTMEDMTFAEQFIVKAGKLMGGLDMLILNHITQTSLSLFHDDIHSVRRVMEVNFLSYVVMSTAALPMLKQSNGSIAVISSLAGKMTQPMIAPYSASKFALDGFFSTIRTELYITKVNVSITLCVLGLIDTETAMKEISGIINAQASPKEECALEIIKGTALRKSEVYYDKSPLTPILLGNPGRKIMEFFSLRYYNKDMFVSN

Sequence of 11-beta-hydroxysteroid dehydrogenase 1 (Mus musculus) (P50172 whole entry, looked up): as the sequence (P50172 whole entry) above

Structure (SMILES) | inhibition [1] [%] | IC50 [2] [µM] | inhibition [3] [%] | MIC (Bacillus subtilis) [µg/mL] | MIC (Staphylococcus aureus) [µg/mL] | MIC [4] [µg/mL] | MIC (Micrococcus luteus) [µg/mL] | IC50 [5] [µM]
C=C(C)[C@@H]1CC[C@@H]2[C@]3(CC[C@]4(C)[C@@H]([C@@H](CCC(=O)O)COC(C)=O)CC[C@@]24C)C[C@]13CCC(=O)O | > 60 | 1.9 | > 60 |  |  |  |  | 
C=C(C)[C@@H]1CC[C@@H]2[C@]3(CC[C@]4(C)[C@@H]([C@H]5CC[C@H](C(C)(C)O)OC5)CC[C@@]24C)C[C@]13CCC(=O)O | > 60 | 1.9 | > 60 | 6.3 (≈ 13.3 µM) | 25 (≈ 52.9 µM) | 12.5 (≈ 26.4 µM) | 3.1 (≈ 6.56 µM) | 0.24
C=C(C)[C@@H](O)CC[C@@H](COC(C)=O)[C@H]1CC[C@@]2(C)[C@@H]3CC[C@@H](C(=C)C)[C@@]4(CCC(=O)O)C[C@@]34CC[C@]12C |  |  |  | 12.5 (≈ 24.3 µM) | > 50 | 25 (≈ 48.6 µM) | 12.5 (≈ 24.3 µM) | 
CC1COc2c(N3CCN(C)CC3)c(F)cc3c(=O)c(C(=O)O)cn1c23 (stereo not given) [OFLOXACIN] |  |  |  | 0.013 (≈ 0.036 µM) | 0.2 (≈ 0.553 µM) | 0.2 (≈ 0.553 µM) | 1.6 (≈ 4.43 µM) | 
C=C(C)[C@H](O)CC[C@@H](COC(C)=O)[C@H]1CC[C@@]2(C)[C@@H]3CC[C@@H](C(=C)C)[C@@]4(CCC(=O)O)C[C@@]34CC[C@]12C |  |  |  | 12.5 (≈ 24.3 µM) | > 50 | 25 (≈ 48.6 µM) | 12.5 (≈ 24.3 µM) | 
C=C(C)[C@@H]1CC[C@@H]2[C@]3(CC[C@]4(C)[C@@H]([C@H]5CC[C@@H](C(C)(C)O)OC5)CC[C@@]24C)C[C@]13CCC(=O)O |  |  |  | > 50 | > 50 | > 50 | > 50 | 
C=C(C)C(=O)CC[C@@H](COC(C)=O)[C@H]1CC[C@@]2(C)[C@@H]3CC[C@@H](C(=C)C)[C@@]4(CCC(=O)O)C[C@@]34CC[C@]12C |  |  |  | 25 (≈ 48.8 µM) | > 50 | > 50 | > 50 | 

Results, then the compound that gave them:

inhibition [1] [%] | IC50 [2] [µM] | inhibition [3] [%] | MIC (Bacillus subtilis) [µg/mL] | MIC (Staphylococcus aureus) [µg/mL] | MIC [4] [µg/mL] | MIC (Micrococcus luteus) [µg/mL] | IC50 [5] [µM] | Structure (SMILES)
 |  |  | 50 (≈ 105 µM) | > 50 | > 50 | 50 (≈ 105 µM) |  | C=C(C)[C@@H]1CC[C@@H]2[C@]3(CC[C@]4(C)[C@@H]([C@H](C)CC[C@H](O)C(C)(C)O)CC[C@@]24C)C[C@]13CCC(=O)O
 |  |  | 3.1 (≈ 6.79 µM) | > 50 | > 50 | 6.3 (≈ 13.8 µM) |  | C=C(C)[C@@H]1CC[C@@H]2[C@]3(CC[C@]4(C)[C@@H]([C@H](C)C/C=C/C(C)(C)O)CC[C@@]24C)C[C@]13CCC(=O)O
> 60 | 2.3 | > 60 | 6.3 (≈ 12.2 µM) | 25 (≈ 48.6 µM) | 12.5 (≈ 24.3 µM) | 6.3 (≈ 12.2 µM) | 0.74 | C=C(C)[C@@H]1CC[C@@H]2[C@]3(CC[C@]4(C)[C@@H]([C@@H](C/C=C/C(C)(C)O)COC(C)=O)CC[C@@]24C)C[C@]13CCC(=O)O
> 60 | 1.4 | > 60 | 6.3 (≈ 13.3 µM) | 25 (≈ 52.9 µM) | 25 (≈ 52.9 µM) | 12.5 (≈ 26.4 µM) | 0.99 | C=C(C)[C@H](O)CC[C@@H](CO)[C@H]1CC[C@@]2(C)[C@@H]3CC[C@@H](C(=C)C)[C@@]4(CCC(=O)O)C[C@@]34CC[C@]12C
